{
  "source": "ChEMBL document CHEMBL1136746",
  "about": "(2003)",
  "key": {"Caco-2": {"test_system": "Caco-2", "assay": "Apparent Permeability through Caco-2 cell monolayers (n = 4)", "type": "functional, cell-based", "settings": "Homo sapiens", "method_in_brief": "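Caco-2 cells seeded on polycarbonate inserts (0.45 µm pore, 6.5 mm) and grown 21 days to differentiate; TEER >400 Ω/cm² before and after. ³H-acetylated peptide or [¹⁴C]mannitol (200 µM) added apically in HBSS/25 mM HEPES pH 7.4, 37 °C, shaken 400 rpm. Receiver chamber swapped at 30, 90, 150 min; scintillation counting. Papp averaged over four replicates.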"}, "Rattus norvegicus [1]": {"organism": "Rattus norvegicus", "assay": "Reduction in the amplitude of the nACh-activated current in rat parasympathetic ganglia at a concentration of 22 nM to that of control response (n =2)", "type": "functional", "parameters": "scale not given: the % may be the effect or the level left"}, "Rattus norvegicus [2]": {"organism": "Rattus norvegicus", "assay": "Reduction in the nACh-activated current in rat parasympathetic ganglia at a concentration of 4.5 nM to that of control response (n =3)", "type": "functional", "parameters": "scale not given: the % may be the effect or the level left"}, "Rattus norvegicus [3]": {"organism": "Rattus norvegicus", "assay": "Percent Hemolysis observed in rat red blood cells when Treated with 1 mM concentration", "type": "functional"}, "Rattus norvegicus [4]": {"organism": "Rattus norvegicus", "assay": "Percent Hemolysis observed in rat red blood cells when Treated with 2 mM concentration", "type": "functional"}, "Rattus norvegicus [5]": {"organism": "Rattus norvegicus", "assay": "Percent Hemolysis observed in rat red blood cells when Treated with 5 mM concentration", "type": "functional"}, "Rattus norvegicus [6]": {"organism": "Rattus norvegicus", "assay": "Reduction in the amplitude of the nACh-activated current in rat parasympathetic ganglia", "type": "functional, organism-based"}, "Rattus norvegicus [7]": {"organism": "Rattus norvegicus", "assay": "Reduction in the amplitude of the nACh-activated current in rat parasympathetic ganglia at a concentration of 22 nM to that of control response (n =4)", "type": "functional", "parameters": "scale not given: the % may be the effect or the level left"}, "Rattus norvegicus [8]": {"organism": "Rattus norvegicus", "assay": "Reduction in the amplitude of the nACh-activated current in rat parasympathetic ganglia at a concentration of 222 nM to that of control response (n =3)", "type": "functional", "parameters": "scale not given: the % may be the effect or the level left"}, "Rattus norvegicus [9]": {"organism": "Rattus norvegicus", "assay": "Reduction in the amplitude of the nACh-activated current in rat parasympathetic ganglia at 10 uM (n = 3); No effect", "type": "functional, organism-based", "method_in_brief": "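Perforated-patch whole-cell recording with 240 µg/mL amphotericin B in the pipette (K₂SO₄/KCl/MgSO₄/HEPES, pH 7.2). Bath: NaCl/KCl/CaCl₂/MgCl₂/glucose/HEPES. ACh 500 µM plus atropine 100 nM applied 2 s by piezo. Peptide is present in pipette and perfusate. Current is expressed as % of control, mean ± SEM.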"}},
  "note": "“And” between values parts separate entries of the source, which are not always exact repeats. Equal entries are not always repeated. The source made the active and inactive calls. The calls are words filed in the database; no cut-off is given here.",
  "data": [
    {"smiles": "CC(C)C[C@@H]1NC(=O)[C@H](CC(N)=O)NC(=O)[C@H](CO)NC(=O)[C@H](Cc2c[nH]cn2)NC(=O)[C@H](CCC(=O)O)NC(=O)[C@H](CC(C)C)NC(=O)[C@H](Cc2c[nH]cn2)NC(=O)[C@@H]2CSSC[C@H](NC(=O)CN)C(=O)N[C@@H](CSSC[C@@H](C(=O)O)NC1=O)C(=O)N[C@@H](CO)C(=O)N[C@@H](CC(N)=O)C(=O)N1CCC[C@H]1C(=O)N[C@@H](C(C)C)C(=O)N2", "values": [
      {"measurement": "Papp", "setting": "Caco-2", "result": "20.5 10e-6 cm s-1"},
      {"measurement": "Control", "setting": "Rattus norvegicus [1]", "result": "57% and 41%"},
      {"measurement": "Control", "setting": "Rattus norvegicus [2]", "result": 90, "unit": "%"},
      {"measurement": "Hemolysis", "setting": "Rattus norvegicus [3]", "result": 0.53, "unit": "%"},
      {"measurement": "Hemolysis", "setting": "Rattus norvegicus [4]", "result": 0.83, "unit": "%"},
      {"measurement": "Hemolysis", "setting": "Rattus norvegicus [5]", "result": 1.35, "unit": "%"},
      {"measurement": "IC50", "setting": "Rattus norvegicus [6]", "result": 10, "unit": "nM"}
    ]},
    {"smiles": "CCCCCCCCCCC(NCC(=O)N[C@H]1CSSC[C@@H]2NC(=O)[C@H](C(C)C)NC(=O)[C@@H]3CCCN3C(=O)[C@H](CC(N)=O)NC(=O)[C@H](CO)NC(=O)[C@H](CSSC[C@@H](C(=O)O)NC(=O)[C@H](CC(C)C)NC(=O)[C@H](CC(N)=O)NC(=O)[C@H](CO)NC(=O)[C@H](Cc3c[nH]cn3)NC(=O)[C@H](CCC(=O)O)NC(=O)[C@H](CC(C)C)NC(=O)[C@H](Cc3c[nH]cn3)NC2=O)NC1=O)C(=O)O", "note": "(stereo partly specified)", "values": [
      {"measurement": "Papp", "setting": "Caco-2", "result": "4.97 10e-6 cm s-1"},
      {"measurement": "Control", "setting": "Rattus norvegicus [7]", "result": 57, "unit": "%"},
      {"measurement": "Control", "setting": "Rattus norvegicus [8]", "result": 47, "unit": "%"},
      {"measurement": "Control", "setting": "Rattus norvegicus [2]", "result": 92, "unit": "%"},
      {"measurement": "Hemolysis", "setting": "Rattus norvegicus [3]", "result": 1.04, "unit": "%"},
      {"measurement": "Hemolysis", "setting": "Rattus norvegicus [4]", "result": 0.45, "unit": "%"},
      {"measurement": "Hemolysis", "setting": "Rattus norvegicus [5]", "result": 0.83, "unit": "%"},
      {"measurement": "IC50", "setting": "Rattus norvegicus [6]", "result": 12.8, "unit": "nM"}
    ]},
    {"smiles": "CCCCCCCCCCC1C(=O)[C@H](CC(N)=O)NC(=O)[C@H](CO)NC(=O)[C@@H]2CSSC[C@@H](C(=O)O)NC(=O)[C@H](CC(C)C)NC(=O)[C@H](CC(N)=O)NC(=O)[C@H](CO)NC(=O)[C@H](Cc3c[nH]cn3)NC(=O)[C@H](CCC(=O)O)NC(=O)[C@H](CC(C)C)NC(=O)[C@H](Cc3c[nH]cn3)NC(=O)[C@H](CSSC[C@H](NC(=O)CN)C(=O)N2)NC(=O)[C@H](C(C)C)NC(=O)[C@@H]2CCCN12", "note": "(stereo partly specified)", "values": [
      {"measurement": "Reduction", "setting": "Rattus norvegicus [9]", "result": "inactive"}
    ]}
  ]
}
